Values after ≈ are worked out from the molar mass of the structure shown.
Legend:
[1] = molecular target: T1, C-X-C chemokine receptor type 2 (Homo sapiens, UniProt P25025); assay: Antagonist activity at TEV protease cleavage site linked GAL4-VP16-fused recombinant human CXCR2 expressed in cells assessed as inhibition of […] human CXCL1-stimulated beta-arrestin recruitment by CCF4-AM-fluorescence based FRET assay; type: cell-based; conditions: read-out: pIC50 (converted)
T1 sequence (P25025 whole entry): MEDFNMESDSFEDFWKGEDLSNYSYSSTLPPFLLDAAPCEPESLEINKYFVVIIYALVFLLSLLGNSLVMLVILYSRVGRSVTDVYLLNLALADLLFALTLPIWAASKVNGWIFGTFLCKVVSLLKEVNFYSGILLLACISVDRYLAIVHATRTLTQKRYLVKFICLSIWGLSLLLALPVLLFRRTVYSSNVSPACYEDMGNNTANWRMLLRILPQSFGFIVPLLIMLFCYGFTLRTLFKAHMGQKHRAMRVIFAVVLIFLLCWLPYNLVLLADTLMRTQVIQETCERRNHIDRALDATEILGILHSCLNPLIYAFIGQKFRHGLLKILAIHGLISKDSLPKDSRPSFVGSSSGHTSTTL
Summary of the method: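 Stable cell line expressing recombinant human CXCR2 linked to a TEV site and Gal4-VP16. Cells were starved 24 h at 37 °C, 5% CO2, then resuspended at ~200,000 cells/mL. They were given compound in DMSO (concentration-response), stimulated with 80 nM hCXCL1 and incubated overnight at 37 °C. CCF4-AM substrate was then added for 2 h at RT in the dark.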

[2] = Solubility of compound in fasted state simulated intestinal fluid measured after 4 hrs; type: physicochemical
Summary of the method: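 Solubility in FaSSIF, read after 4 h incubation.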

[3] = Efflux ratio of passive permeability in MDCK2-MDR1 cells transduced with BacMam2-BCRP at 3 uM after 90 mins by Transwell assay; type: ADME, cell-based, Canis lupus familiaris, MDCK-MDR1; conditions: dog
Summary of the method: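 MDCKII-MDR1 cells transduced with BacMam2-BCRP in Transwells. Compound at 3 μM was measured in duplicate, A→B and B→A, after 90 min, with and without 5 μM GF120918. ER = B→A/A→B permeability without inhibitor. System qualified with amprenavir and dantrolene ERs.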

[4] = Passive permeability in MDCK2-MDR1 cells transduced with BacMam2-BCRP at 3 uM after 90 mins by Transwell assay; type: ADME, cell-based, Canis lupus familiaris, MDCK-MDR1; conditions: dog; read-out: permeability
Summary of the method: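 MDCKII-MDR1 cells transduced with BacMam2-BCRP and grown in Transwells. Compound at 3 μM, in duplicate, was incubated 90 min A→B (and B→A) with and without GF120918 (5 μM, dual P-gp/BCRP inhibitor). Passive permeability (Pexact, nm/s) was calculated by an equation from earlier work. The permeability ratio is A→B permeability with GF120918 over A→B permeability without it.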

[5] = molecular target: T1, C-X-C chemokine receptor type 2; assay: Antagonist activity at CXCR2 in human whole blood assessed as inhibition of GROalpha-stimulated CD11b upregulation preincubated for 15 mins followed by GROalpha stimulation measured after 15 mins by FITC-staining based FACS analysis

IC50 [1]	solubility at 4 h [2]	efflux ratio at 1.5 h, 3 µM [3]	Papp at 1.5 h, 3 µM [4]	IC50 [5]	SMILES
0.398 nM	–	–	–	–	CC1=CCCC1NC(=O)Nc1ccc(Cl)c(S(=O)(=O)C(C)C)c1O (racemic)
0.251 nM	–	–	–	–	CC(C)(CCO)S(=O)(=O)c1c(Cl)ccc(NC(=O)N[C@@H]2CCC=C2Cl)c1O
79.4 nM	–	–	–	–	CC(C)(CCO)S(=O)(=O)c1c(Cl)ccc(NC(=O)N[C@H]2CCC=C2Cl)c1O
100 nM	–	–	–	–	O=C(Nc1ccc(Cl)c(S(=O)(=O)C2(F)CCOCC2)c1O)N[C@H]1CCC=C1Cl
0.251 nM	15.1 µg/mL (≈ 36.4 µM)	26.8	7.2 ×10⁻⁶ cm/s	–	CC1=CCC[C@H]1NC(=O)Nc1ccc(Cl)c(S(=O)(=O)[C@@H]2CC[C@@H](O)C2)c1O
3.16 nM	–	–	–	–	CC1=C(Cl)CCC1NC(=O)Nc1ccc(Cl)c(S(=O)(=O)C(C)C)c1O (racemic)
0.501 nM	1.4 µg/mL (≈ 3.06 µM)	3.9	30.3 ×10⁻⁶ cm/s	398 nM	CC1=CCC[C@H]1NC(=O)Nc1ccc(Cl)c(S(=O)(=O)C(C)(C)C2CCOCC2)c1O
0.316 nM	16 µg/mL (≈ 36.1 µM)	3.2	32.4 ×10⁻⁶ cm/s	398 nM	CCC1(S(=O)(=O)c2c(Cl)ccc(NC(=O)N[C@@H]3CCC=C3C)c2O)CCOCC1
316 nM	–	–	–	–	CC1=CCC[C@H]1NC(=O)Nc1ccc(Cl)c(S(=O)(=O)C2CCN(CC(F)(F)F)CC2)c1O
501 nM	–	–	–	–	CC(C)(CO)S(=O)(=O)c1c(Cl)ccc(NC(=O)N[C@H]2CCC=C2Cl)c1O
1 nM	127 µg/mL (≈ 297 µM)	25.5	12.4 ×10⁻⁶ cm/s	–	CC1=CCC[C@H]1NC(=O)Nc1ccc(Cl)c(S(=O)(=O)C2CC3(COC3)C2)c1O
0.501 nM	6.1 µg/mL (≈ 14.2 µM)	3.4	53.2 ×10⁻⁶ cm/s	200 nM	CC1=CCC[C@H]1NC(=O)Nc1ccc(Cl)c(S(=O)(=O)C2(C)CCOCC2)c1O
10 nM	–	–	–	–	CC(C)S(=O)(=O)c1c(Cl)ccc(NC(=O)NC2CCC=C2F)c1O (racemic)
0.251 nM	7 µg/mL (≈ 16.3 µM)	3.2	29.6 ×10⁻⁶ cm/s	–	CC1=CCC[C@H]1NC(=O)Nc1ccc(Cl)c(S(=O)(=O)C(C)(C)C2COC2)c1O
–	–	> 5	–	–	O=C1CN(/N=C/c2ccc(-c3ccc([N+](=O)[O-])cc3)o2)C(O)=N1 [DANTROLENE]
1 nM	–	–	–	–	CC(C)S(=O)(=O)c1c(Cl)ccc(NC(=O)NC2CCC=C2Cl)c1O (racemic)
6.31 nM	–	–	–	–	CC(C)S(=O)(=O)c1c(Cl)ccc(NC(=O)NC2C=CCC2)c1O (racemic)

IC50 [1]	solubility at 4 h [2]	efflux ratio at 1.5 h, 3 µM [3]	Papp at 1.5 h, 3 µM [4]	IC50 [5]	SMILES
2510 nM	–	–	–	–	O=C(Nc1ccc(Cl)c(S(=O)(=O)C2COC2)c1O)N[C@H]1CCC=C1Cl
> 10000 nM	–	–	–	–	CC(C)S(=O)(=O)c1c(Cl)ccc(NC(=O)NC2CCN(C)C2)c1O (racemic)
1580 nM	–	–	–	–	COC1CCCCC1NC(=O)Nc1ccc(Cl)c(S(=O)(=O)C(C)C)c1O (racemic)
1.58 nM	13.7 µg/mL (≈ 33 µM)	9.6	26.3 ×10⁻⁶ cm/s	251 nM	CC1=CCC[C@H]1NC(=O)Nc1ccc(Cl)c(S(=O)(=O)C2CCCOC2)c1O (stereo not given in full)
0.398 nM	–	–	–	–	CC(C)S(=O)(=O)c1c(Cl)ccc(NC(=O)Nc2cccc(F)c2Cl)c1O
25.1 nM	–	–	–	–	CC(C)S(=O)(=O)c1c(Cl)ccc(NC(=O)NC2CCC3CC32)c1O (stereo not given)
10 nM	–	–	–	–	CC(C)S(=O)(=O)c1c(Cl)ccc(NC(=O)NC2CCCC2)c1O
10 nM	–	–	–	–	CC(C)S(=O)(=O)c1c(Cl)ccc(NC(=O)NC2C=CCCC2)c1O (racemic)
2 nM	4.1 µg/mL (≈ 9.56 µM)	3.4	26.7 ×10⁻⁶ cm/s	200 nM	CC1=CCC[C@H]1NC(=O)Nc1ccc(Cl)c(S(=O)(=O)C2(C)CCCOC2)c1O (stereo not given in full)
31.6 nM	26.7 µg/mL (≈ 57.9 µM)	10.8	33.7 ×10⁻⁶ cm/s	–	CC1=CCC[C@H]1NC(=O)Nc1ccc(Cl)c(S(=O)(=O)C2(CCF)CCOCC2)c1O
39.8 nM	–	–	–	–	CC(C)S(=O)(=O)c1c(Cl)ccc(NC(=O)NC2CCCC23CC3)c1O (racemic)
3.98 nM	–	–	–	–	CC(C)(CO)S(=O)(=O)c1c(Cl)ccc(NC(=O)N[C@@H]2CCC=C2Cl)c1O
12.6 nM	–	–	–	–	CC1=CCCCC1NC(=O)Nc1ccc(Cl)c(S(=O)(=O)C(C)C)c1O (racemic)
158 nM	–	–	–	–	CC(C)S(=O)(=O)c1c(Cl)ccc(NC(=O)NC2CCCC2(C)C)c1O (racemic)
1.26 nM	72 µg/mL (≈ 179 µM)	3.2	28.2 ×10⁻⁶ cm/s	398 nM	COCC(C)S(=O)(=O)c1c(Cl)ccc(NC(=O)N[C@@H]2CCC=C2C)c1O (stereo not given in full)
1.26 nM	33.2 µg/mL (≈ 80 µM)	3.8	31.8 ×10⁻⁶ cm/s	126 nM	CC1=CCC[C@H]1NC(=O)Nc1ccc(Cl)c(S(=O)(=O)C2(C)CCOC2)c1O (stereo not given in full)

The next lines start with the compound.

SMILES	IC50 [1]	solubility at 4 h [2]	efflux ratio at 1.5 h, 3 µM [3]	Papp at 1.5 h, 3 µM [4]	IC50 [5]
CC(C)S(=O)(=O)c1c(Cl)ccc(NC(=O)NC2CCN(C)CC2)c1O	> 10000 nM	–	–	–	–
CC1=CCC[C@H]1NC(=O)Nc1ccc(Cl)c(S(=O)(=O)C2(F)CCOCC2)c1O	0.2 nM	3.3 µg/mL (≈ 7.62 µM)	6.2	32.3 ×10⁻⁶ cm/s	63.1 nM
CC1=CCC[C@H]1NC(=O)Nc1ccc(Cl)c(S(=O)(=O)C2CCN(CCF)CC2)c1O	0.631 nM	288 µg/mL (≈ 625 µM)	7.3	21.2 ×10⁻⁶ cm/s	200 nM
CC1=CCC[C@H]1NC(=O)Nc1ccc(Cl)c(S(=O)(=O)C(F)(F)CN(C)C)c1O	2 nM	128 µg/mL (≈ 293 µM)	12.6	26.6 ×10⁻⁶ cm/s	631 nM
CCC1CCCC1NC(=O)Nc1ccc(Cl)c(S(=O)(=O)C(C)C)c1O (racemic)	63.1 nM	–	–	–	–
CC1=CCC[C@H]1NC(=O)Nc1ccc(Cl)c(S(=O)(=O)C2(F)CCOC2)c1O (stereo not given in full)	0.794 nM	39 µg/mL (≈ 93.1 µM)	7	28.1 ×10⁻⁶ cm/s	–
CC1CCCCC1NC(=O)Nc1ccc(Cl)c(S(=O)(=O)C(C)C)c1O (racemic)	316 nM	–	–	–	–
CC(C)CN(C[C@@H](O)[C@H](Cc1ccccc1)NC(=O)O[C@H]1CCOC1)S(=O)(=O)c1ccc(N)cc1	–	–	> 12	–	–
O=C(Nc1ccc(Cl)c(S(=O)(=O)C2COC2)c1O)N[C@@H]1CCC=C1Cl	316 nM	–	–	–	–
CC1=CCC[C@H]1NC(=O)Nc1ccc(Cl)c(S(=O)(=O)C2CCN(C3CCC3)CC2)c1O	0.398 nM	491 µg/mL (≈ 1050 µM)	3.3	32 ×10⁻⁶ cm/s	501 nM
CC(C)S(=O)(=O)c1c(Cl)ccc(NC(=O)NC2CCC=C2C(F)(F)F)c1O (racemic)	25.1 nM	–	–	–	–
CC1=CCC[C@H]1NC(=O)Nc1ccc(Cl)c(S(=O)(=O)C2(CF)CCOCC2)c1O	1.26 nM	14.9 µg/mL (≈ 33.3 µM)	18.7	21.8 ×10⁻⁶ cm/s	251 nM
CO[C@@H]1CCC[C@H]1NC(=O)Nc1ccc(Cl)c(S(=O)(=O)C(C)C)c1O (racemic)	251 nM	–	–	–	–
CC(C)S(=O)(=O)c1c(Cl)ccc(NC(=O)NC2CCOCC2)c1O	1260 nM	–	–	–	–
CC1=C(F)CCC1NC(=O)Nc1ccc(Cl)c(S(=O)(=O)C(C)C)c1O (racemic)	1.58 nM	–	–	–	–
CC1CCCC1NC(=O)Nc1ccc(Cl)c(S(=O)(=O)C(C)C)c1O (racemic)	10 nM	–	–	–	–
CC(C)S(=O)(=O)c1c(Cl)ccc(NC(=O)NC2CCCCC2)c1O	50.1 nM	–	–	–	–
CC1CCC(NC(=O)Nc2ccc(Cl)c(S(=O)(=O)C(C)C)c2O)C1 (racemic)	200 nM	–	–	–	–
CC(C)S(=O)(=O)c1c(Cl)ccc(NC(=O)NC2CCCOC2)c1O (racemic)	631 nM	–	–	–	–
O=C(Nc1ccc(Cl)c(S(=O)(=O)C2(F)CCOCC2)c1O)N[C@@H]1CCC=C1Cl	0.501 nM	–	–	–	–
CC1=CCC[C@H]1NC(=O)Nc1ccc(Cl)c(S(=O)(=O)C2(C)CCN(C3CCC3)CC2)c1O	3.98 nM	139 µg/mL (≈ 289 µM)	–	–	–
CC1=CCC[C@H]1NC(=O)Nc1ccc(Cl)c(S(=O)(=O)C(C)(C)CN(C)C)c1O	126 nM	395 µg/mL (≈ 920 µM)	–	–	–
CC1=CCC[C@H]1NC(=O)Nc1ccc(Cl)c(S(=O)(=O)C2CCN(CC(F)F)CC2)c1O	2.51 nM	59 µg/mL (≈ 123 µM)	9.4	17.7 ×10⁻⁶ cm/s	–
CC(C)S(=O)(=O)c1c(Cl)ccc(NC(=O)NC2CCCC=C2Cl)c1O (racemic)	10 nM	–	–	–	–

From ChEMBL document CHEMBL4033786, “Discovery of Novel 1-Cyclopentenyl-3-phenylureas as Selective, Brain Penetrant, and Orally Bioavailable CXCR2 Antagonists” (J Med Chem, 2018)
